Experimental data reported in ChEMBL document CHEMBL1938298, “Synthesis and characterization of [¹²⁵I]2-iodo N-[(S)-{(S)-1-methylpiperidin-2-yl}(phenyl)methyl]3-trifluoromethyl-benzamide as novel imaging probe for glycine transporter 1” (Bioorg Med Chem, 2011).
Activity calls are given as the source filed them. No cut-off for these calls is given here.

Legend:
[1] = Lipophilicity, log D of the compound at pH 7.4; assay type: physicochemical; conditions: buffer
Blood [2] = assay: Drug uptake in ddY mouse blood at 11.1 kBq, iv after 5 min by gamma counting; assay type: ADME, organism-based; conditions: in vivo
In short: (§1)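 Male ddY mice (6 weeks, 30–35 g) received about 11.1 kBq [125I]tracer in 0.1 mL i.v. via tail vein. Killed at set times, organs dissected and weighed, radioactivity gamma counted. Reported as % injected dose/g tissue, mean ± SD, n = 5–6.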

Nucleic Acid = assay: Ratio of drug level in brain to blood in ddY mouse at 11.1 kBq, iv after 15 min by gamma counting; assay type: ADME, organism-based
Spleen = assay: Drug uptake in ddY mouse spleen at 11.1 kBq, iv after 0.5 min by gamma counting; assay type: ADME, organism-based; conditions: in vivo
In short: (§2)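 Male ddY mice (6 weeks, 30–35 g) were given about 11.1 kBq of [125I]tracer in 0.1 mL i.v. via the tail vein. At each time point the animals were killed and organs dissected, weighed and gamma-counted. Uptake is expressed as % injected dose per gram of tissue, mean ± SD, n = 5–6.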

Blood [3] = assay: Drug uptake in ddY mouse blood at 11.1 kBq, iv after 0.5 min by gamma counting; assay type: ADME, organism-based; conditions: in vivo; in short: as §1
Brain = assay: Drug uptake in ddY mouse brain at 11.1 kBq, iv after 30 min by gamma counting; assay type: ADME, organism-based; conditions: in vivo, 0.5 h; in short: as §1
Mus musculus [4] = assay: In vivo binding affinity to GlyT1 in ddY mouse brain medullary region at 33.3 kBq, iv after 30 mins in presence of nonradioactive compound 2 mg/kg, iv administered 15 mins prior to compound administration relative to control; assay type: functional, Medulla of organ
Kidney = assay: Drug uptake in ddY mouse kidney at 11.1 kBq, iv after 60 min by gamma counting; assay type: ADME, organism-based; conditions: in vivo, 1 h; in short: as §2
[5] = molecular target: T1, Sodium- and chloride-dependent glycine transporter 1 (Rattus norvegicus) (UniProt P28572); assay: Binding affinity to GlyT1 in rat brain midbrain at 0.03 to 0.04 nM preincubated for 20 mins in binding buffer before compound addition measured after 30 mins by autoradiography in presence of 0.01 mM GlyT1 inhibitor HPCP relative to control; assay type: tissue-based; conditions: tested as the 125I-labelled form
T1 sequence (whole entry): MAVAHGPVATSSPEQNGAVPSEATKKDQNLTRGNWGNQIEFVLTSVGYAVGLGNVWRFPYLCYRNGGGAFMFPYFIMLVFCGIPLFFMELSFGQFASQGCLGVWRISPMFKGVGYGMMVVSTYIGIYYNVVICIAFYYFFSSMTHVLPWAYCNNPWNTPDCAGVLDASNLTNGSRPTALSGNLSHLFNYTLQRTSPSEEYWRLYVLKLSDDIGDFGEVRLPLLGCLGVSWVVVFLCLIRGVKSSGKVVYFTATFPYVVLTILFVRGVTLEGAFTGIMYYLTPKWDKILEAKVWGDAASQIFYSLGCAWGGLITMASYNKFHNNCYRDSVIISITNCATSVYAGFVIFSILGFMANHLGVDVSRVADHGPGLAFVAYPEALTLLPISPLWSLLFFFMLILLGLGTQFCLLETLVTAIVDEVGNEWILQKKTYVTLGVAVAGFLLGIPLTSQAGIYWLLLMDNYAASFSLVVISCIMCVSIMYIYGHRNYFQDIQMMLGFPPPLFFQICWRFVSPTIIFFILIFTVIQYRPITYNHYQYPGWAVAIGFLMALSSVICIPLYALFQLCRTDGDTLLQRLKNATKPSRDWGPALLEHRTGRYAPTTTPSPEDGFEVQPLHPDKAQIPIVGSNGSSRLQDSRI
In short: (§3)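 Rat brain sagittal sections (20 µm) preincubated 20 min at 25 °C in Tris-HCl buffer pH 7.5 (NaCl, KCl, MgCl2, CaCl2), then 30 min at 25 °C with [125I] tracer (100 kBq, 0.03–0.04 nM) plus competitor (10 µM; glycine 1 or 10 mM). Cold washes, imaging plate 3 days, ROI PSL minus background per mm². % control from ≥triplicate slices, three rats.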

Mus musculus [6] = assay: In vivo binding affinity to GlyT1 in ddY mouse brain striatum at 33.3 kBq, iv after 30 mins in presence of N-Me-SSR504734 2 mg/kg, iv administered 15 mins prior to compound administration relative to control; assay type: functional, organism-based; parameters: dose 2 mg/kg; conditions: tested as the 125I-labelled form
[7] = molecular target: T1, Sodium- and chloride-dependent glycine transporter 1 (Rattus norvegicus); assay: Binding affinity to GlyT1 in rat brain striatum at 0.03 to 0.04 nM preincubated for 20 mins in binding buffer before compound addition measured after 30 mins by autoradiography in presence of GlyT1 inhibitor N-Me-SSR504734 relative to control; assay type: tissue-based; conditions: tested as the 125I-labelled form
[8] = molecular target: T1, Sodium- and chloride-dependent glycine transporter 1 (Rattus norvegicus); assay: Binding affinity to GlyT1 in rat brain thalamus at 0.03 to 0.04 nM preincubated for 20 mins in binding buffer before compound addition measured after 30 mins by autoradiography in presence of 0.01 mM NMDA receptor glycine site antagonist L-701,324 relative to control; assay type: tissue-based; conditions: tested as the 125I-labelled form
[9] = molecular target: T1, Sodium- and chloride-dependent glycine transporter 1 (Rattus norvegicus); assay: Binding affinity to GlyT1 in rat brain corpus callosum at 0.03 to 0.04 nM preincubated for 20 mins in binding buffer before compound addition measured after 30 mins by autoradiography in presence of 1 mM GlyT1 substrate glycine relative to control; assay type: tissue-based; conditions: tested as the 125I-labelled form; in short: as §3
Mus musculus [10] = assay: In vivo binding affinity to GlyT1 in ddY mouse brain hippocampus at 33.3 kBq, iv after 30 mins in presence of nonradioactive compound 2 mg/kg, iv administered 15 mins prior to compound administration relative to control; assay type: functional, organism-based; parameters: dose 2 mg/kg; conditions: tested as the 125I-labelled form
In short: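 Blocking study in male ddY mice (6 weeks, 30–35 g). The blocker (2 mg/kg in 30% DMSO/saline) was injected i.v. 15 min before about 33.3 kBq [125I]tracer i.v.; mice were killed at 30 or 60 min. Brains were divided into cortex, corpus callosum, hippocampus, thalamus, midbrain, medulla and cerebellum, weighed and gamma-counted as % dose/g. Values are mean ± SD, n = 5–6, compared to control by Kruskal–Wallis with Dunn's post-test.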

[11] = molecular target: T1, Sodium- and chloride-dependent glycine transporter 1 (Rattus norvegicus); assay: Binding affinity to GlyT1 in rat brain cerebellum at 0.03 to 0.04 nM preincubated for 20 mins in binding buffer before compound addition measured after 30 mins by autoradiography in presence of 0.01 mM GlyT1 inhibitor ALX5407 relative to control; assay type: tissue-based; conditions: tested as the 125I-labelled form; in short: as §3
[12] = molecular target: T1, Sodium- and chloride-dependent glycine transporter 1 (Rattus norvegicus); assay: Binding affinity to GlyT1 in rat brain corpus callosum at 0.03 to 0.04 nM preincubated for 20 mins in binding buffer before compound addition measured after 30 mins by autoradiography relative to control; assay type: tissue-based; conditions: tested as the 125I-labelled form
In short: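 Rat brain sagittal sections (20 µm), 20 min preincubation at 25 °C in Tris-HCl pH 7.5 binding buffer, then [125I] tracer (100 kBq, 0.03–0.04 nM) for 30 min at 25 °C. Nonspecific binding taken with 10 µM unlabeled ligand. Imaging-plate read-out as (PSL−BG)/mm². Mean ± SD, n = 4–5 from at least three rats; Mann–Whitney U-test.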

[13] = molecular target: T1, Sodium- and chloride-dependent glycine transporter 1 (Rattus norvegicus); assay: Binding affinity to GlyT1 in rat brain midbrain at 0.03 to 0.04 nM preincubated for 20 mins in binding buffer before compound addition measured after 30 mins by autoradiography in presence of 0.01 mM GlyT2 inhibitor ORG25543 relative to control; assay type: tissue-based; conditions: tested as the 125I-labelled form; in short: as §3

Row | SMILES | logD [1] | Drug uptake (Blood [2]) [% ID/g] | Ratio (Nucleic Acid) | Drug uptake (Spleen) [% ID/g] | Drug uptake (Blood [3]) [% ID/g] | Drug uptake (Brain) [% ID/g] | Activity (Mus musculus [4]) [%] | Drug uptake (Kidney) [% ID/g] | Activity [5] [%] | Activity (Mus musculus [6]) | Activity [7] [%] | Activity [8] [%] | Activity [9] [%] | Activity (Mus musculus [10]) | Activity [11] [%] | Activity [12] | Activity [13] [%]
1 | CN1CCCC[C@H]1[C@@H](NC(=O)c1cccc(C(F)(F)F)c1[125I])c1ccccc1 | 2.86 | 0.87 | 2.42 | 0.97 | 1.35 | 2.17 | 53 | 8.27 |  |  |  |  |  |  |  |  | 
2 | CN1CCCC[C@H]1[C@@H](NC(=O)c1cccc(C(F)(F)F)c1I)c1ccccc1 |  |  |  |  |  |  |  |  | 19.7 | Active | 32.2 | 87.1 | 94.1 | Active | 43.1 | Active | 115
